# Source: PubChem BioAssay
# MPTP inh: inhibitors of mitochondrial permeability transition pore; isolated mouse mitochondria, Ca2+ swelling absorbance, 30 min; inhibition, % at 10 µM; hit rate 1.4% among 360,000; AID 602449;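 active = inhibition of 50% or more, scaled per plate between neutral and stimulator controls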;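 also: 0% = DMSO wells given calcium and 100% = 1 mM EGTA wells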
# NR3A LBD binder: modulates the human NR3A ligand-binding domain. hit rate 2.5% among 340,000. AID 1259313. Tm shift relative to glycine control, % at 25 µM. NR3A LBD differential scanning fluorimetry, Tm shift; 0% = protein alone, 100% = glycine-bound protein;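 active = melting temperature shift of at least 10% of the positive control shift, at one fixed dose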
# aDG glyco act: alpha-DG glycosylation activation | Pro5-aDG cells, alpha-DG glycosylation AlphaScreen (IIH6); 0% Pro5, 100% B10-LARGE cell signal | activation, % at 10 µM | hit rate 0.22% among 360,000;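 active = activation of at least 8% versus controls, or a plate z-score of at least 8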;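 also: Pro5 are CHO cells carrying HIG-tagged alpha-DG that lacks glycosylation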
# proCasp7 act: counter-screen: procaspase-7 (human) activation; P55210; recombinant procaspase-7, Ac-DEVD-pNA absorbance 405 nm; D23A/D198A/D206A triple mutant, cannot self-cleave; scale: DMSO 0, 5 µM enzyme 100; activation, % at 8.5 µM; hit rate 0.093% among 330,000;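 active = percent activation above the screen-wide mean plus 3 SD, cut at about 25% in these data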
# Target sequence (P55210 whole entry D23A/D198A/D206A): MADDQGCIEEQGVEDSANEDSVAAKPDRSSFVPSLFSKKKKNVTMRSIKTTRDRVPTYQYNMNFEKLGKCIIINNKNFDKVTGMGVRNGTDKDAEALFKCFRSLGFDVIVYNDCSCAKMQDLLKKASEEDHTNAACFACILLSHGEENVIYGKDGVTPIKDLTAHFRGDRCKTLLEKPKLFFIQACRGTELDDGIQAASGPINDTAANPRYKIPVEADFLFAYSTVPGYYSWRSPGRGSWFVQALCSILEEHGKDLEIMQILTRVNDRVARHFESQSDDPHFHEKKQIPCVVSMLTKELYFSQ
#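 Assay system – Uncleavable procaspase-7 mutant enzyme · Quantity – 2 µM procaspase-7 mutant as dispensed · Times – 1 h preincubation, 2 h reaction · Dosing – single nominal 8.5 µM compound dose, 0.8% DMSO final · Buffer or medium – Zinc-free 50 mM HEPES buffer, pH 7.4, with NaCl and Triton X-100 · Detection – Epi-absorbance of released pNA at 405 nm, two timepoints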
# procasp3 activ: activators of human procaspase-3; P42574; recombinant procaspase-3 D3A, Ac-DEVD-pNA absorbance 405 nm; activation, % at 8.5 µM; hit rate 0.11% among 330,000; AID 463141;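 active = activation above the mean of all tested compounds plus 3 SD, cut at about 21% in these data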;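 also: 0% = DMSO alone and 100% = DMSO wells spiked with extra 5 µM PC-3 D3A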
# Target sequence (P42574 whole entry D9A/D28A/D175A): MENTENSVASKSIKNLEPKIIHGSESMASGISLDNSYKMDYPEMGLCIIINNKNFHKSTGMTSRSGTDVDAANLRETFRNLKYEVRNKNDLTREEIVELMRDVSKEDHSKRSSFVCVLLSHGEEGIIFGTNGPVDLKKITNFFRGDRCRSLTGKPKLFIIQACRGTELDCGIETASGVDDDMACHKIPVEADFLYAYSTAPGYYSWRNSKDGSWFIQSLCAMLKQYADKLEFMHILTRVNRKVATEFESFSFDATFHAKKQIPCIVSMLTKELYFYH
#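 Technique: 405 nm absorbance of p-nitroaniline, reads at 0 and 120 min; Test system: Procaspase-3 D3A mutant; Incubation: 1 h enzyme-compound preincubation, then 2 h substrate reaction, 25 °C; Repeats: singlicate, each compound tested once; Benchmarks: low control DMSO wells, high control DMSO plus 5 µM PC-3 D3A.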
# An asterisk follows results filed as active; · = no result shown; ! = repeats disagree. In the library only some 3.7% were active in any assay of this set; here they are far more common.
SMILES,MPTP inh,NR3A LBD binder,aDG glyco act,proCasp7 act,procasp3 activ
CCOC(=O)c1sc(=S)n(C)c1NC(=O)c1ccccc1C,5,14*,0,-7,-14
CCOc1ccc(NC(=O)c2ccc3c(=O)n(-c4ccc(OC)cc4OC)c(=S)[nH]c3c2)cc1,0,·,1,-2,9
O=C(Nc1ccc2oc(-c3ccccc3)nc2c1)c1cccs1,-1,11*,1,20,0
CCC(C(=O)Nc1cccc(C(F)(F)F)c1)c1ccccc1 (configuration not stated),2,-2,0,3,-7
COc1ccc(-c2nc(N=Nc3ccc(O)cc3)n[nH]2)cc1,-2,13*,-1,-1,-14
CC1CCC(NC(=O)C(NS(=O)(=O)c2ccc(Br)cc2)C(C)C)CC1 (configuration not stated),0,·,0,·,·
O=C(O)CN1C(=O)/C(=C\c2cccc(OCc3ccccc3F)c2)SC1=S,2,31*,0,-16,-11
COc1cccc(Nc2nc3ccc(OC)cc3s2)c1,-6,29*,0,-5,2
C[C@@H]1CN([C@@H](C)CO)C(=O)c2cc(NC(=O)Nc3ccc(F)cc3)ccc2O[C@@H]1CN(C)Cc1ccc(Oc2ccccc2)cc1,2,12*,3,3,7
O=C(NCc1ccccc1)c1ccc2c(=O)[nH]c3c(C(=O)NCC4CCCO4)sc(=S)n3c2c1 (configuration not stated),1,4,0,-7,-1
COc1ccc(Br)cc1/C=C/C(=O)Nc1ccc(C)cc1,14,20*,4,-7,-6
COc1cc(OC)c2ccc(=O)oc2c1C(CCN1CCOCC1)c1ccc2c(c1)OCO2 (configuration not stated),-1,15*,0,-8,3
Cc1ccc(/C=C2/Sc3ccc(C(=O)NCc4ccccn4)cc3NC2=O)cc1,-3,0,0,-3,2
Cc1cccc(-c2nnn3c2nc(NCCc2ccc(S(N)(=O)=O)cc2)c2ccccc23)c1,0,33*,0,10,7
Cc1ccc(C)c(S(=O)(=O)Nc2cc(SCC(=O)O)c(O)c3ccccc23)c1,40,-11,8.5*,-14,-18
CN(C)S(=O)(=O)c1cccc(-c2csc(=Nc3ccccc3)n2CCCN2CCOCC2)c1,0,-1,0,8,-2
O=C(NCc1ccccc1)c1ccc(NC(=O)c2ccco2)cc1,-2,19*,0,-1,-6
CC(=O)Nc1ccc(NC(=O)c2ccc(COc3ccccc3Br)o2)cc1,0,23*,0,·,·
CC1Cc2ccccc2N1Cc1cc(=O)c(OCC(=O)NCCc2ccccc2)co1 (configuration not stated),0,0,0,1,-8
COc1ccc(CCNC(=O)c2coc3ccccc3c2=O)cc1OC,2,-1,0,4,9
c1ccc(CNc2nc(-c3ccccc3)nc3ccccc23)cc1,3,10*,0,1,0
COc1cc([N+](=O)[O-])ccc1NC(=O)Nc1ccc2c(c1)OCCO2,2,6,0,7,14
Cc1ccc(O)c(-c2cc(C(=O)Nc3ccc(S(=O)(=O)Nc4nccc(C)n4)cc3)[nH]n2)c1,5,30*,0,-3,5
NS(=O)(=O)c1ccc(NC(=O)COc2cccc3ccccc23)cc1,1,16*,0,9,2
CN1C(=O)[C@@H]2[C@H](C1=O)[C@@H]1C(=O)Nc3ccccc3C(=O)N1[C@@H]2c1cccc(Br)c1,0,-1,0,2,-2
SMILES,MPTP inh,NR3A LBD binder,aDG glyco act,proCasp7 act,procasp3 activ
COC(=O)[C@]1(Cc2ccccc2)N[C@H](CN(C)C(=O)Nc2ccc(OC)cc2)[C@@H]2C(=O)N(Cc3ccccc3)C(=O)[C@@H]21,1,2,0,2,5
Cc1cccc(NC(=O)c2cc(-c3cc(C)ccc3O)n[nH]2)c1,1,30*,0,-5,4
N#Cc1nnn2c1nc(N)c1c(Cl)cccc12,-3,·,0,·,·
CN(Cc1ccccc1)C(=O)C1(C)CCN1C(=O)Cc1ccc(Cl)cc1Cl (configuration not stated),1,·,0,·,·
O=C(CCCNC(=O)c1ccc(Cl)cc1)NCc1ccccc1Cl,1,1,0,-8,2
CC(C)(C)c1ccc(C(=O)N2CCC2(C)C(=O)Nc2cnc3ccccc3c2)cc1 (configuration not stated),2,·,0,·,·
O=C(N/N=C/c1ccc(Sc2nc3ccccc3[nH]2)o1)c1ccncc1,26,1,1,1,-1
CCC(=O)Nc1ccc(C(=O)N/N=C/c2ccc([N+](=O)[O-])cc2)cc1,0,16*,0,1,-2
CC(C)c1c(C(=O)N/N=C/c2ccc3c(c2)OCO3)nnn1-c1nonc1N,2,28*,0,1,6
CC(=O)Nc1ccc(Nc2nc(C(F)(F)F)nc3c2nnn3Cc2ccccc2Cl)cc1,1,13*,0,-56,-10
O=S(=O)(Nc1ccccc1-c1ccccc1)c1ccccc1,0,14*,1,·,·
Oc1ccc(Nc2nc(-c3ccc(O)cc3)cs2)cc1,-2,12*,0,-19,-9
COc1cc(CCN=Cc2cc(Cl)cc(Cl)c2O)c([N+](=O)[O-])cc1OC,-1,·,0,·,·
Cc1nonc1OCCCNc1ccc([N+](=O)[O-])cc1Cl,-2,-1,0,2,-3
Cc1ccc(NC(=O)CSc2nnc(NC(=O)C3CC3)s2)cc1C,-2,21*,0,2,2
CCOC(=O)c1csc(Nc2nc3ccc(F)cc3s2)n1,2,0,0,-1,5
COc1ccc2c(Cl)c(C(=O)N/N=C/c3ccc4c(c3)OCO4)sc2c1,4,19*,0,0,5
CCOC(=O)NCCOC(=O)Nc1ccc(Cl)cc1,-2,-1,0,7,8
Nc1nc(-c2ccc3c(c2)CCCC3)c(CC(=O)O)s1,0,35*,0,·,·
CCOC(=O)[C@]12CCCC=C1N(Cc1ccc(Cl)cc1Cl)C(=O)[C@H](CC(=O)NCc1ccc(OC)c(OC)c1)C2,0,·,0,·,·
C[C@@H]1CN([C@@H](C)CO)S(=O)(=O)c2ccc(Br)cc2O[C@H]1CN(C)Cc1ccccn1,0,·,0,·,·
O=C(CSc1nnc(NC(=O)c2ccco2)s1)Nc1cccc(F)c1,-1,28*,0,2,-1
OCCCCCCNc1ccc(CCO)cc1,0,·,0,·,·
COc1ccc(NC(=O)Cc2csc(NC(=O)Nc3ccccc3OC)n2)cc1,1,·,0,·,·
O=C(Nc1nccs1)c1ccc(-c2ccc(Cl)cc2)o1,2,20*,0,3,3
